Reference: paper PMC7115568 (European Journal of Medicinal Chemistry, 2014)
Entries after “also recorded” stand apart in the source; their conditions may differ.

What was measured:
[1] = test system: Tritrichomonas foetus; assay: In vitro protozoal parasite susceptibility assay; assay type: cell-based; conditions: 24 h; for Average % inhibition at 50 μM (Tritrichomonas foetus): T. foetus strain D1, cells counted with hemacytometer; for inhibition at 50 µM: Tritrichomonas foetus, read-out: Average % inhibition at 50 μM (Tritrichomonas foetus)
Summary of the method: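 T. foetus strain D1 was screened in TYM Diamond's medium. Test compound was dissolved in DMSO and diluted into the medium. After 24 h exposure, parasites were counted with a hemacytometer.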

[2] = test system: human prostate (PC-3) cancer cell line; assay: In vitro cytotoxic studies; assay type: cell-based; conditions: PC-3 cells; for Cytotoxicity % inhibition: 72 h, MTT; for Cytotoxicity against PC-3 cell line (in words): tested at 0.2, 2.0 and 20 μM
Summary of the method: (§1)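 PC-3 cells grown in DMEM with 10% FBS and plated in 96-well format. They were exposed to test compound over 20 μM–0.001 μM for 72 h. MTT was then added (stock 5 mg/ml in PBS) for 4 h. Plates were spun, supernatant removed and formazan dissolved in DMSO with 30 min shaking. A550 was read and percentage inhibition calculated.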

[3] = In vitro cytotoxic studies; assay type: cell-based, human; conditions: human, PC-3 prostate cancer cells
Summary of the method: as §1

Compound	Average % inhibition at 50 μM (Tritrichomonas foetus) [1] [%]	Cytotoxicity % inhibition ([2]; 0.2 μM) [%]	Cytotoxicity % inhibition ([2]; 2 μM) [%]	Cytotoxicity % inhibition ([2]; 20 μM) [%]	inhibition at 50 µM [1] [%]	cytotoxicity at 72 h, 0.2 µM [3] [%]	cytotoxicity at 72 h, 2 µM [3] [%]	cytotoxicity at 72 h, 20 µM [3] [%]	Cytotoxicity against PC-3 cell line (in words) [2]
5-Methyl-1-(4-pyrrolidin-1-yl-but-2-ynyl)-1H-indole-2,3-dione [Compound 3m]	31.8	6.8	10.5	2.4					
O=C1C(=O)N(CC#CCN2CCCCC2)c2ccccc21 [Compound 3a, 1-(4-Piperadin-1-yl-but-2-ynyl)-1H-indole-2,3-dione]	18.2	6.0	4.0	7.0					
O=C1C(=O)N(CC#CCN2CCCC2)c2ccccc21 [Compound 3b, 1-(4-Pyrrolidin-1-yl-but-2-ynyl)-1H-indole-2,3-dione]					10.6	7	7	3	
O=C1C(=O)N(CC#CCN2CCOCC2)c2ccccc21 [Compound 3c, 1-(4-Morpholin-4-yl-but-2-ynyl)-1H-indole-2,3-dione]					9.1	13.4	11.6	8.7	
CCN(CC)CC#CCN1C(=O)C(=O)c2ccccc21 [Compound 3d, 1-(4-Diethylamino-but-2-ynyl)-1H-indole-2,3-dione]					22.7	8	4.6	8	
O=C1C(=O)N(CC#CCN2CCCCC2)c2ccc(Cl)cc21 [Compound 3e, 5-Chloro-1-(4-piperidin-1-yl-but-2-ynyl)-1H-indole-2,3-dione]					3	11.1	10.7	18.7	
O=C1C(=O)N(CC#CCN2CCCC2)c2ccc(Cl)cc21 [Compound 3f, 5-Chloro-1-(4-pyrrolidin-1-yl-but-2-ynyl)-1H-indole-2,3-dione]					15.2	4.6	4.3	9.6	
O=C1C(=O)N(CC#CCN2CCOCC2)c2ccc(Cl)cc21 [Compound 3g, 5-Chloro-1-(4-morpholin-4-yl-but-2-ynyl)-1H-indole-2,3-dione]					22.7	0.8	4.3	3.4	
CCN(CC)CC#CCN1C(=O)C(=O)c2cc(Cl)ccc21 [Compound 3h, 5-Chloro-1-(4-diethylamino-but-2-ynyl)-1H-indole-2,3-dione]					42.4	4.8	5.6	6.4	
O=C1C(=O)N(CC#CCN2CCCCC2)c2ccc(F)cc21 [Compound 3i, 5-Fluoro-1-(4-piperidin-1-yl-but-2-ynyl)-1H-indole-2,3-dione]					40.9	-4.7	-6	5.1	
O=C1C(=O)N(CC#CCN2CCCC2)c2ccc(F)cc21 [Compound 3j, 5-Fluoro-1-(4-pyrrolidin-1-yl-but-2-ynyl)-1H-indole-2,3-dione]					33.3	5	4.3	-2.7	
O=C1C(=O)N(CC#CCN2CCOCC2)c2ccc(F)cc21 [Compound 3k, 5-Fluoro-1-(4-morpholin-4-yl-but-2-ynyl)-1H-indole-2,3-dione]					56.1	3.8	0.7	3.2	
CCN(CC)CC#CCN1C(=O)C(=O)c2cc(F)ccc21 [Compound 3l, 1-(4-Diethylamino-but-2-ynyl)-5-fluoro-1H-indole-2,3-dione]					18.2	11.6	14.5	7.9	
Cc1ccc2c(c1)C(=O)C(=O)N2CC#CCN1CCCC1 [Compound 3n, 5-Methyl-1-(4-pyrrolidin-1-yl-but-2-ynyl)-1H-indole-2,3-dione]					65.2	1.9	4.7	6.1	
Cc1ccc2c(c1)C(=O)C(=O)N2CC#CCN1CCOCC1 [Compound 3o, 5-Methyl-1-(4-morpholin-4yl-but-2-ynyl)-1H-indole-2,3-dione]					57.6	8	7.8	3.5	
CCN(CC)CC#CCN1C(=O)C(=O)c2cc(C)ccc21 [Compound 3p, 1-(4-Diethylamino-but-2-ynyl)-5-methyl-1H-indole-2,3-dione]					51.5	11.5	10.2	11.2	
O=C1C(=O)N(CC#CCN2CCN(CC#CCN3C(=O)C(=O)c4ccccc43)CC2)c2ccccc21 [Compound 5a, Bis-{1-(yl-but-2-ynyl)-1H-indole-2,3-dione} piperazine]	3.0	6.5	10.3	45.8					cytotoxic
O=C1C(=O)N(CC#CCN2CCN(CC#CCN3C(=O)C(=O)c4cc(Cl)ccc43)CC2)c2ccc(Cl)cc21 [Compound 5b, Bis-{5-chloro-1-(yl-but-2-ynyl)-1H-indole-2,3-dione} piperazine]	7.6	24.4	28.9	24.8					
O=C1C(=O)N(CC#CCN2CCN(CC#CCN3C(=O)C(=O)c4cc(F)ccc43)CC2)c2ccc(F)cc21 [Compound 5c, Bis-{5-fluoro-1-(yl-but-2-ynyl)-1H-indole-2,3-dione} piperazine]	9.1	−0.6	−3.6	7.4					
Cc1ccc2c(c1)C(=O)C(=O)N2CC#CCN1CCN(CC#CCN2C(=O)C(=O)c3cc(C)ccc32)CC1 [Compound 5d, Bis-{5-methyl-1-(yl-but-2-ynyl)-1H-indole-2,3-dione} piperazine]	71.2	−1.0	6.7	7.1					
O=C1C(=O)N(CC#CCN2CCN(c3ccnc4cc(Cl)ccc34)CC2)c2ccccc21 [Compound 7a, 1-{4-[4-(7-Chloro-quinolin-4-yl)-piperazin-1-yl]-but-2-ynyl}-1H-indole-2,3-dione]					98.5	9	10.1	-3.2	no cytotoxicity; also recorded: minimal toxicity
O=C1C(=O)N(CC#CCN2CCN(c3ccnc4cc(Cl)ccc34)CC2)c2ccc(F)cc21 [Compound 7b, 1-{4-[4-(7-Chloro-quinolin-4-yl)-piperazin-1-yl]-but-2-ynyl}-5-fluoro-1H-indole-2,3-dione]					100	2.1	5	3	no cytotoxicity
O=C1C(=O)N(CC#CCN2CCN(c3ccnc4cc(Cl)ccc34)CC2)c2ccc(Cl)cc21 [Compound 7c, 5-Chloro-1-{4-[4-(7-chloro-quinolin-4-yl)-piperazin-1-yl]-but-2-ynyl}-1H-indole-2,3-dione]					100	6.1	1.2	1.4	no cytotoxicity; also recorded: minimal toxicity
Cc1ccc2c(c1)C(=O)C(=O)N2CC#CCN1CCN(c2ccnc3cc(Cl)ccc23)CC1 [Compound 7d, 1-{4-[4-(7-Chloro-quinolin-4-yl)-piperazin-1-yl]-but-2-ynyl}-5-methyl-1H-indole-2,3-dione]					59.1	1.3	8.1	8.2	no cytotoxicity; also recorded: minimal toxicity
O=C1C(=O)N(CC#CCN2CCN(c3ccnc4cc(Cl)ccc34)CC2)c2ccc([N+](=O)[O-])cc21 [Compound 7e, 1-{4-[4-(7-Chloro-quinolin-4-yl)-piperazin-1-yl]-but-2-ynyl}-5-nitro-1H-indole-2,3-dione]					60.6	0.5	3.2	4.8	
CS(=O)(=O)N1CCN(Cc2cc3nc(-c4cccc5[nH]ncc45)nc(N4CCOCC4)c3s2)CC1 [GDC-0941, reference compound]						30.2	56.8	72.2	
